This note sets out measurements from ChEMBL document CHEMBL1124387, “Cardiotonic agents. 9. Synthesis and biological evaluation of a series of (E)-4,5-dihydro-6-[2-[4-(1H-imidazol-1-yl)phenyl]ethenyl]-3 (2H)-pyridazinones: a novel class of compounds with positive inotropic, antithrombotic, and vasodilatory activities for the treatment of congestive heart failure” (J Med Chem, 1989).

Data set [1] is filed under the species Homo sapiens. Nature of the data set: In vitro inhibition of ADP stimulated platelet aggregation in human whole blood. The class given is functional. The method, boiled down: (§1)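 Human whole blood from aspirin/NSAID-free fasted donors, read by impedance aggregometry 5 min after adding ADP or collagen. Aggregation expressed as % of control (2-6 replicates), plotted against log drug concentration; IC50 obtained by extrapolation.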

The test system of data set [2] is Canis familiaris. Kind of data set: Hemodynamic activity in anesthetized dog as percent change in fore limb resistance from baseline (2.77 mmHg/mL/min) at 0.03 mg/kg administered intravenously. The class given is functional, Canis lupus familiaris. To be noted: route intravenous. The method, boiled down: (§2)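 Acutely instrumented anesthetized dogs (n = 6), 30-min control period. Compound in 0.9% saline, or dilute HCl diluted with saline, at 0.1 mL/kg iv over 1 min. At least four ascending half-log doses, 10 min apart, one compound per animal. Recorded: LV dP/dtmax, heart rate, aortic pressure and forelimb resistance. Values are maximum response from control average ± SEM.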

Data set [3] relates to Canis familiaris. Kind of data set: Hemodynamic activity in anesthetized dog as percent change in left ventricular myocardial activity from baseline (2271 mmHg/s) at 0.003 mg/kg administered intravenously. Type of data set: functional, Canis lupus familiaris, Heart left ventricle. The settings on record: route intravenous. The method, boiled down: as §2
Data set [4] is filed under the species Homo sapiens. Kind of data set: In vitro inhibition of collagen stimulated platelet aggregation in human thrombocyte enriched plasma. Type of data set: functional. The method, boiled down: (§3)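 Human platelet-rich plasma from aspirin/NSAID-free donors, adjusted to 250 000 platelets/μL with platelet-poor plasma. Drug in DMSO/saline (1% DMSO final) was added before ADP or collagen, with doses set by titration. Read-out was aggregation extent (ADP, curve height) or rate (collagen, major slope) as % of saline control.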

The species named for data set [5] is Homo sapiens. Nature of the data set: In vitro inhibition of ADP stimulated platelet aggregation in human thrombocyte enriched plasma. Type of data set: functional. The method, boiled down: as §3
The subject of data set [6] is Canis familiaris. Kind of data set: Hemodynamic activity in anesthetized dog as percent change in left ventricular myocardial activity from baseline (2271 mmHg/s) at 0.01 mg/kg administered intravenously. To be noted: route intravenous. Type of data set: functional, Canis lupus familiaris, Heart left ventricle. The method, boiled down:
as §2

For data set [7], the species on record is Homo sapiens. Kind of data set: In vitro inhibition of collagen stimulated platelet aggregation in human whole blood. Type of data set: functional. The method, boiled down: as §1
The test system of data set [8] is Canis familiaris. Kind of data set: Decrease in thrombus weight in anesthetized dog coronary artery. The class given is functional, Canis lupus familiaris. The method, boiled down:
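Pentobarbital-anesthetized (32 mg/kg iv), ventilated dogs, allowed 30 min to stabilize. Continuous infusion of compound (1.0, 3.0 or 10.0 μg/kg/min) or saline began 15 min before 50 μA current was applied to an intraluminal electrode in the circumflex coronary artery. After 60 min of stimulation the animals were euthanized and the thrombus dissected and weighed. One treatment per animal.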

Data set [9] concerns Canis familiaris. Nature of the data set: Weight of thrombus after 60 min of 3 ug/kg/min. Type of data set: functional, Canis lupus familiaris. The method, boiled down: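 Anesthetized adult dogs were given sodium pentobarbital (32 mg/kg iv), intubated and artificially respired, then allowed 30 min to stabilize after surgery. Circumflex coronary thrombosis was induced by delivering 50 μA through an intraluminal silver-coated copper electrode, which denuded the endothelium. Continuous drug or saline infusion began 15 min before current onset and ran throughout, with one treatment per animal. After 60 min of stimulation the thrombus was dissected and weighed.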

Data set [10] is described as follows: Partition coefficient (logP). The settings on record: octanol/water. Type of data set: physicochemical.
Data set [11] concerns Canis familiaris. Nature of the data set: Hemodynamic activity in anesthetized dog as percent change in heart rate from baseline (152 bpm) at 0.01 mg/kg administered intravenously. The class given is functional, Canis lupus familiaris. The settings on record: route intravenous. The method, boiled down:
as §2

Data set [12] can be described thus: Inhibition of phosphodiesterase 3 from guinea pig cardiac tissue at 1*10e-7-1*10e-4 M. Further details: species or system Cavia porcellus. The method, boiled down: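 Fraction III cAMP-PDE from guinea pig heart or human platelets. Substrate [3H]cyclic AMP 1.0 μM at 30°C, with hydrolysis held to ≤10-20% and kept linear over 30 min. Compounds in DMSO, 2.5% final.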

For data set [13], the system named is Canis familiaris. Kind of data set: Cardiovascular activity in presence of beta-adrenoceptor blockade in dogs as percent change in blood pressure from base line (116/94 mmHg) at 0.01 mg/kg dose before nadolol administration; -9/-11.

Molecules are shown by their SMILES. pIC50: −log10 of the molar value.

Regarding `CC1CC(=O)NN=C1/C=C/c1ccc(-n2ccnc2)cc1.Cl` (stereo not drawn), the pIC50 (commonly the negative decadic logarithm of the IC50, by convention in mol/L) in the data set listed under Homo sapiens [1] is 7.05; in the data set listed under Homo sapiens [4], 7.52; in the data set listed under Homo sapiens [5] it was 6.52; in the data set listed under Homo sapiens [7], 8.82; in data set [12], 6.60. Further, the Change is on record as -49% in the data set with Canis familiaris [2]; 19% with Canis familiaris [3]; 65% in the data set with Canis familiaris [6]; 12% in the data set with Canis familiaris [11]; -9% in the data set with Canis familiaris [13]. Also, the Inhibition (usually the drop in the measured response relative to a control, in per cent) with Canis familiaris [8] is given as 40%. The molecule also yielded a Thrombus weight with Canis familiaris [9] of 6.3 mg. For the same molecule, the logP – broadly, a log measure of how a compound divides between an organic and an aqueous phase – in [10] turned out to be 1.71.
